The record followed here is ChEMBL document CHEMBL3352788, “Characterization of selective exosite-binding inhibitors of matrix metalloproteinase 13 that prevent articular cartilage degradation in vitro” (J Med Chem, 2014).

Series [1] addresses Procathepsin L (Homo sapiens) (UniProt P07711). Kind of series: Inhibition of recombinant human cathepsin L using GGALRAG substrate at up to 5 uM after 3 hrs. The gist of the method: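 In this microfluidic protease panel, enzyme and compound were preincubated 30 min at 25 °C. The peptide substrate was added and the reaction was incubated 3 h at 25 °C, then quenched (SDS, EDTA, iodoacetate). Activity was read as % substrate converted to product. Dose–response was singlicate, 12-point 3-fold dilutions spanning 5 μM to 0.028 nM. IC50 was the concentration leaving 50% activity relative to no-compound control.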

Series [2] addresses T1, Caspase-7 (Homo sapiens) (UniProt P55210).
T1 sequence (whole entry): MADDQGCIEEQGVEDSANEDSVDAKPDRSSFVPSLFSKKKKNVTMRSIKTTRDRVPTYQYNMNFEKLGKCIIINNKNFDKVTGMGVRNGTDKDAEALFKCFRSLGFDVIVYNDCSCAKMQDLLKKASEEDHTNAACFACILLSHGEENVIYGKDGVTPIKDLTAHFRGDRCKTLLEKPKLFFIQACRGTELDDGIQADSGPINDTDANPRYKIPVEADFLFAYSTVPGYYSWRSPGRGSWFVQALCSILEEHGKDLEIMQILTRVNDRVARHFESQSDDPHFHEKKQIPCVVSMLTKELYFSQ
Kind of series: Inhibition of recombinant human caspase 7 using DEVDAA substrate at up to 5 uM after 3 hrs. The gist of the method:
(§1)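 Outsourced microfluidic protease panel. Compound was preincubated with each protease for 30 min at 25 °C, then peptide substrate was added for 3 h at 25 °C and quenched with SDS/EDTA/iodoacetate. Substrate-to-product conversion was measured on LabChip. Compounds were tested singly in a 12-point 3-fold dilution series, top 20 μM (5 μM for two reference compounds).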

Series [3] has as its target T2, Caspase-2 (Homo sapiens) (UniProt P42575).
T2 sequence (whole entry): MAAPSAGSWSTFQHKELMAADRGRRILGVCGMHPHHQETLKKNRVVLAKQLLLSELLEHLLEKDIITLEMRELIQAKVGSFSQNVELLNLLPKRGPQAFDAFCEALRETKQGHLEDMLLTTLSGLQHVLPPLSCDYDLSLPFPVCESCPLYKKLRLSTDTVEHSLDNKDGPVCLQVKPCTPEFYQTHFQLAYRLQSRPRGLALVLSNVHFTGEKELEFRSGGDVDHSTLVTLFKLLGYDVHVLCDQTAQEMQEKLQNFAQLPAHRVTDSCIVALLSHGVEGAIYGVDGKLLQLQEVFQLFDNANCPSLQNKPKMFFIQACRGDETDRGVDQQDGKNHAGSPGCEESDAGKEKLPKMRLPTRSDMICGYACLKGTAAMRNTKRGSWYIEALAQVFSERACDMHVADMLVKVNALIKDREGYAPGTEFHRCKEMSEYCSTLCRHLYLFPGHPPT
The series can be described thus: Inhibition of recombinant human caspase 2 using DEVDAA substrate at up to 5 uM after 3 hrs. The gist of the method: as §1

Series [4] concerns the target Beta-secretase 1 (Homo sapiens) (UniProt P56817). The series can be described thus: Inhibition of recombinant human BACE1 using SEVNLDAEFRKKRR substrate at up to 5 uM after 3 hrs. The procedure, abridged:
as §1

The target in series [5] is Cytochrome P450 2D6 (Homo sapiens, UniProt P10635). Kind of series: Inhibition of CYP2D6 (unknown origin) using dextromethophan substrate. Format: ADME. The gist of the method: (§2)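 Human liver microsomes with probe substrate and an NADPH-regenerating system in 0.1 M potassium phosphate pH 7.4 at 37 °C, run in duplicate. Inhibitor at 0–20 μM (0–2.5 μM for one compound), eight concentrations. Reactions were stopped with acetonitrile/formic acid containing isotope-labelled internal standard, and metabolite area ratios were compared with and without inhibitor. IC50 was taken by linear interpolation between bracketing concentrations.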
Sequence of Cytochrome P450 2D6 (P10635 whole entry): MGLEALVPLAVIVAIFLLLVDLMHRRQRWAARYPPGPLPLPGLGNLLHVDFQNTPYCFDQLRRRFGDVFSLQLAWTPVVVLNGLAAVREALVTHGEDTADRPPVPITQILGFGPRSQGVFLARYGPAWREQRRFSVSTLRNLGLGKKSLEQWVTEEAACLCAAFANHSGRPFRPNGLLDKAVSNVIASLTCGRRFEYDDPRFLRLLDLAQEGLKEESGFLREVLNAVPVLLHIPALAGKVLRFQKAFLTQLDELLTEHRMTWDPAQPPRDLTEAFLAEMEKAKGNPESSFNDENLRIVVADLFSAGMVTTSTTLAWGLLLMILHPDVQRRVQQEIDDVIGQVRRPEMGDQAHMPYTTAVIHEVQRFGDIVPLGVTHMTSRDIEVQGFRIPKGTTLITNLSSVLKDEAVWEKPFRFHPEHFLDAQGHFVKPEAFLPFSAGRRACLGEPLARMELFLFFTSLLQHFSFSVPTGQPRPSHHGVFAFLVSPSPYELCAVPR

In series [6] the target is 72 kDa type IV collagenase (Homo sapiens) (UniProt P08253). Kind of series: Inhibition of recombinant human MMP-2 using GRIGFL substrate up to 20 uM. The procedure, abridged:
as §1

The target of series [7] is Urokinase-type plasminogen activator (Homo sapiens) (UniProt P00749). Kind of series: Inhibition of recombinant human uPA using GRTSSVEP substrate at up to 20 uM after 3 hrs. The gist of the method:
(§3)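 Each protease was preincubated 30 min at 25 °C with compound in its assay buffer. Peptide substrate was then added and the reaction ran 3 h at 25 °C before quenching with SDS/EDTA/iodoacetate. Substrate-to-product conversion (%) was read by microfluidic electrophoresis. Compounds were tested in singlicate as 12-point 3-fold dilutions from 20 μM to 0.1 nM. IC50 was taken as the concentration giving 50% of no-compound control activity.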

Series [8] concerns the target T3, Collagenase 3 (Homo sapiens, UniProt P45452). Kind of series: Inhibition of full-length recombinant human MMP-13 assessed as bovine type-2 collagen hydrolysis after 22 hrs by fluorescence assay.
The target in series [9] is T4, Cathepsin K (Homo sapiens) (UniProt P43235).
T4 sequence (whole entry): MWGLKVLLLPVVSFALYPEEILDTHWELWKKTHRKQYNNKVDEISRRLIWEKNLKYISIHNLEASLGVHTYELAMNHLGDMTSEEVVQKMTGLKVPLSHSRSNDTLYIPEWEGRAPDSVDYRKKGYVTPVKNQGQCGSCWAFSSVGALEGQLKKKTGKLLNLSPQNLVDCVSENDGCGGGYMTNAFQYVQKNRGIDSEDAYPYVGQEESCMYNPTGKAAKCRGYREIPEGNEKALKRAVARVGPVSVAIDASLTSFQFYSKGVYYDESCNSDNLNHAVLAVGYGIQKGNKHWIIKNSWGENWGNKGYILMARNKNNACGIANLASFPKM
Kind of series: Inhibition of recombinant human cathepsin K using HHQKLVFFAE substrate at up to 20 uM after 3 hrs. The procedure, abridged:
as §1

For series [10], the target named is Coagulation factor X (Homo sapiens) (UniProt P00742). Kind of series: Inhibition of recombinant human factor 10a using ALPRTMFIQ substrate at up to 20 uM after 3 hrs. The gist of the method:
as §3

The target of series [11] is Cathepsin D (Homo sapiens) (UniProt P07339). The series can be described thus: Inhibition of recombinant human cathepsin D using EVNLDAEFRK substrate at up to 20 uM after 3 hrs. The procedure, abridged: as §1
Sequence of Cathepsin D (Homo sapiens) (P07339 65-162 limits assumed): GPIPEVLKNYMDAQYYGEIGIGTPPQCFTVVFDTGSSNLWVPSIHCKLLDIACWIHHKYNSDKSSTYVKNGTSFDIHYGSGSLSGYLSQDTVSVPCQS
Sequence of Cathepsin D (Homo sapiens) (P07339 169-412 limits assumed): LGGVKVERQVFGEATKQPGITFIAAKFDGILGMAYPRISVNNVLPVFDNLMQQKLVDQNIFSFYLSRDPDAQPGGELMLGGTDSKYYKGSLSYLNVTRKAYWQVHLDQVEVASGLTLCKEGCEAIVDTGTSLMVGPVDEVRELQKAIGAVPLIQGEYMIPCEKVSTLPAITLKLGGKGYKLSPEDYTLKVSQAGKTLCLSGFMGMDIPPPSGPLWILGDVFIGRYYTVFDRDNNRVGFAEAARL
Series [12] deals with Procathepsin L (Homo sapiens) (UniProt P07711). The series can be described thus: Inhibition of recombinant human cathepsin L using GGALRAG substrate at up to 20 uM after 3 hrs. The procedure, abridged: as §3
Sequence of Procathepsin L (Homo sapiens) (P07711 114-333 limits assumed): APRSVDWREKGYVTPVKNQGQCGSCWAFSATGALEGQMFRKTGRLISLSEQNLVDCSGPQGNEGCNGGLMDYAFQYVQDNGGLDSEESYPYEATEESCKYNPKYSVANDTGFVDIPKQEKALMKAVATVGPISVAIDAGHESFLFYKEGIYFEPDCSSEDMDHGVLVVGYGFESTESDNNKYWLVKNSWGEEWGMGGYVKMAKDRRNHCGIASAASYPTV
Series [13] has as its target T3, Collagenase 3. Kind of series: Non-competitive inhibition of full-length recombinant human MMP-13 assessed as fTHP-15 substrate hydrolysis.
Series [14] has as its target Cytochrome P450 3A4 (Homo sapiens, UniProt P08684). Kind of series: Inhibition of CYP3A4 (unknown origin) using testosterone substrate at 20 uM. The series is classed as ADME. The gist of the method:
as §2

Series [15] deals with Liver. The series can be described thus: Half life in mouse liver microsomes by LC-MS/MS analysis. The series is classed as ADME. The gist of the method: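 Compound at 1 μM with 1 mg/mL liver microsomes in 100 mM potassium phosphate pH 7.4 at 37 °C with shaking. Reaction started with 1 mM NADPH (final). Aliquots were taken at 0, 5, 10, 20, 40 and 60 min and quenched in acetonitrile. Parallel incubations without NADPH were run.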

Sequence of 72 kDa type IV collagenase (Homo sapiens) (P08253 110-660 limits assumed): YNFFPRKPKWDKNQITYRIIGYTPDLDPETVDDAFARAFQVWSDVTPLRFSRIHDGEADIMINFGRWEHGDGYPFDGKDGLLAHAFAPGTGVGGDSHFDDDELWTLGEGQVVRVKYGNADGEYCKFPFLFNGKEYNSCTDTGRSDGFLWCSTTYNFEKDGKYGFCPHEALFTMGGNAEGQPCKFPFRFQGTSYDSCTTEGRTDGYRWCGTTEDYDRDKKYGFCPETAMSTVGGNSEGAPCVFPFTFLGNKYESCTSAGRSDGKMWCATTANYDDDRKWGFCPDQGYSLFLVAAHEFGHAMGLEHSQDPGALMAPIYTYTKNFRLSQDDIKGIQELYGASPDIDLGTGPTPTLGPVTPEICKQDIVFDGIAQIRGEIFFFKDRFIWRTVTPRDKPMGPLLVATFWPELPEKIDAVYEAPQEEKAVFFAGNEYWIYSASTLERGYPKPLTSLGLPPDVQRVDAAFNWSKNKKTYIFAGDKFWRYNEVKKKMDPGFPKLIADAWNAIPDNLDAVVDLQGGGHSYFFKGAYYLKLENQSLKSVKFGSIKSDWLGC
Sequence of Coagulation factor X (Homo sapiens) (P00742 41-179 limits assumed): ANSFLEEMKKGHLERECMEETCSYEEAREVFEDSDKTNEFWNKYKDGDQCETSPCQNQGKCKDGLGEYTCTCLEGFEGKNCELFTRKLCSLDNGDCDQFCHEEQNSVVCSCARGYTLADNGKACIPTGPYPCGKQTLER
Sequence of Coagulation factor X (Homo sapiens) (P00742 235-488 limits assumed): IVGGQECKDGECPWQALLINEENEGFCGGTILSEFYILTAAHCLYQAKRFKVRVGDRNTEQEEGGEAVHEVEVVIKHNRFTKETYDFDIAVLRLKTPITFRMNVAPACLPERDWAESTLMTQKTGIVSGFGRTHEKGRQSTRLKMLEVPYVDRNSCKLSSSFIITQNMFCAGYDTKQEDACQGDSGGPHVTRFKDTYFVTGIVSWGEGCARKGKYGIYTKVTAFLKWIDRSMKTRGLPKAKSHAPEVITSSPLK
Sequence of Beta-secretase 1 (Homo sapiens) (P56817 whole entry): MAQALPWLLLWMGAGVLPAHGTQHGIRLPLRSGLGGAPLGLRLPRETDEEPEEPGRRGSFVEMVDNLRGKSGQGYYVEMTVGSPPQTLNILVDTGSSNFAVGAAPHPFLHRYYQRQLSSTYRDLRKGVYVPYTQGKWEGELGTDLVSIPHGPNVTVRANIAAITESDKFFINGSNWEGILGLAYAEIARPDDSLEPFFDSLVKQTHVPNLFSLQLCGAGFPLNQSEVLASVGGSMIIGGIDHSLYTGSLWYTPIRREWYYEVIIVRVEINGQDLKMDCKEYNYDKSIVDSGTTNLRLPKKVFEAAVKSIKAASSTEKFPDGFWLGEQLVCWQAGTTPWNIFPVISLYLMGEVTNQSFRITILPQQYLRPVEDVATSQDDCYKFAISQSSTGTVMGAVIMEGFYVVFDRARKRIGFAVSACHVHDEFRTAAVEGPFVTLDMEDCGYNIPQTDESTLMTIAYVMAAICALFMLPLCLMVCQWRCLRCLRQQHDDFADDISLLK
Sequence of Cytochrome P450 3A4 (P08684 whole entry): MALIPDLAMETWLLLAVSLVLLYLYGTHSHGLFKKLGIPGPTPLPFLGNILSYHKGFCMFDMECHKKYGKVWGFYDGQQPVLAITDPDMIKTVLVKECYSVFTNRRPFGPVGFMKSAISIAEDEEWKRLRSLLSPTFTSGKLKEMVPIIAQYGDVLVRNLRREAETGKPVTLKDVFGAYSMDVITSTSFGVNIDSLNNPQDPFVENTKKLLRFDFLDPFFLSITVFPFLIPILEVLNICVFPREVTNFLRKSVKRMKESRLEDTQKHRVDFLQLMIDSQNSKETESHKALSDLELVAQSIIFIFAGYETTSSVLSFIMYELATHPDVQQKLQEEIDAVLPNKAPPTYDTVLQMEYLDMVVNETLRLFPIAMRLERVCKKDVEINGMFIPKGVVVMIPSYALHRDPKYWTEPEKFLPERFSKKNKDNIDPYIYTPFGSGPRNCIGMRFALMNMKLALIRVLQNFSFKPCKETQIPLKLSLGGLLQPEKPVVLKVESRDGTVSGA

Regarding `Cn1c(=O)n(Cc2ccc(C(=O)O)cc2)c(=O)c2cc(C#CCc3ccccc3)ccc21`, the inhibition in series [1], in [2], in [3] and in series [4] was less than 10% each time. The molecule also displayed an IC50 in series [5] of more than 2500 nM.

Turning to `Cc1ccc(CSc2nc(O)c3c(n2)CCC3)cc1`, the inhibition in series [6] is more than 10%; in [7], less than 10%; in series [8], “Dose-dependent effect”; in [9], 20%; in series [10], less than 10%; in [11], less than 10%. Besides, the inhibition in [12] is less than 10%.

For `COC(=O)c1ccc(CSc2nc3c(c(=O)[nH]2)CCC3)cc1`, the inhibition in [6] was more than 10%; in [7], less than 10%; in series [9], less than 10%; in series [10], less than 10%; in series [11], less than 10%; in [12], less than 10%. Besides, the IC50 is 2800 nM in series [13], 2300 nM in series [8] and more than 20000 nM in series [5]. Besides, in [14], the “inhibition (INH)” value is less than 50%. The molecule also came in with a t1/2 in series [15] of 2 min.

Regarding `Oc1nc(SCc2ccc(Cl)cc2)nc2c1CCC2`, the inhibition in series [6] is more than 10%; in series [7], less than 10%; in series [8], “Dose-dependent effect”; in series [9], less than 10%; in series [10], less than 10%; in series [11] it was less than 10%. The inhibition in [12] was less than 10%. In addition, the IC50 in series [13] is 3400 nM; in series [8], 700 nM; in series [5], more than 20000 nM. Besides, the t1/2 in series [15] was 1.3 min.

As for `Cc1cc(CNC(=O)c2cc(C(=O)NCc3ccc(F)c(C)c3)ncn2)ccc1F`, the inhibition in [1], in series [2], in series [3] and in [4] was less than 10% throughout. The molecule further displayed a half-inhibitory concentration (IC50) in [5] of more than 20000 nM. In [14], this molecule registered an inhibition (INH) of more than 10%.

In general, inhibition refers to the drop in the measured response relative to a control, in per cent. Usually IC50 stands for the concentration that gives 50% inhibition.
